Experimental findings from PubChem BioAssay are described below.

Structures are written as SMILES. Calls of active or inactive are those of the source.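 The calls were made as follows, unless noted: active = viability loss from added drug above about 55%, and viability with drug at most 40%, in both replicates (limit read from the data, passing the limit was not always enough); inconclusive = both conditions met in only one replicate; inactive = neither replicate meets both conditions.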

Experiment [1] can be described thus: reduced viability of SK-BR-3 breast cancer cells – cell-based, 24 h, human, pilot screen (AID 572;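 active = viability at or below 10% of carrier control in both of two separate runs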;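 also: compound exposure lasted between 18 and 24 h rather than exactly 24 h; 100% = carrier-treated control wells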). Conditions: SK-BR-3 viability, CellTiter-Glo luminescence, at 10 µM, stronger effect = lower value. (Cellular ATP, detected with luciferase, serves as a proxy for viable cell number.)
A short description of experiment [2]: HUVEC growth inhibition – cell-based, human, primary screen (AID 575;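 active = viability at or below 30% in both replicate assays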;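 also: 100% = median of untreated cell wells with 0.1% DMSO on each plate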). Conditions: HUVEC proliferation, CellTiter-Glo luminescence, 72 h; at 10 µM; stronger effect = lower value. In short, it runs like this: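 Test system: primary human umbilical vein endothelial cells. Quantity: 1250 cells/well. Compound: single 10 µM dose, 0.1% DMSO, from 5x medium stock. Timing: 72 h treatment at 37 °C. Detection: ATP-based CellTiter-Glo luminescent read. Benchmarks: vehicle and MePR control wells. Format: 384-well plates coated with collagen.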

Experiment [3] can be described thus: H69AR cell proliferation blockers – human, duplicate replicates, primary screen (AID 580;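 active = viability at or under a set limit in both replicates, limit being median viability minus 3 SD, cut at about 48% in these data, passing the limit was not always enough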;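 also: 100% = mean luminescence of untreated wells and 0% = no signal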). Conditions: H69AR lung tumor cells viability, ATP luminescence, 72 h; at 10 µM; stronger effect = lower value.
The nature of experiment [4]: MRP1 drug-resistance reversers in H69AR cells – cell-based, doxorubicin co-treatment, pilot screen (AID 601). As to conditions: CellTiter-Glo, 72 h, at 10 µM; for differential viability (reversal): stronger effect = higher value.
A short description of experiment [5]: yeast transport mutant growth inhibition pilot in 384-well plates, post-Golgi transport modulator project (AID 636; in the data active = inhibition above about 31%). Conditions: absorbance 615 nm, about 18 h, stronger effect = higher value.
The nature of experiment [6]: growth suppression of yeast trafficking mutant, preliminary HTS, modulators of trafficking downstream of Golgi apparatus project, 1536-format plate, OD 615 nm (AID 637; in the data active = inhibition above about 30%). As to conditions: yeast transport mutant growth, absorbance 615 nm, 18 h; stronger effect = higher value.
Where [7] appears, read: H69AR cells + 2 uM doxorubicin, measured here: viability with 2 uM doxorubicin, stronger effect = lower value.
Where [8] appears, read: H69AR cells, compound alone cytotoxicity.

The term viability denotes a read-out of living cells in per cent, often relative to untreated cells. One may read the inhibition as the change of the read-out against control, counted positive when it falls. Take `C/C(=N\O)C(=O)C(CN1CCCCC1)CN1CCCCC1`: the viability is 116% (inactive) in experiment [1]; 95.6% (inactive) in experiment [2]; 8.43% (active) in experiment [3]; 2.52% in experiment [4] (setting [7]); 8.43% in experiment [4] (setting [8]). Further, in experiment [4] (H69AR cells + 2 uM doxorubicin), the differential viability (reversal) was 5.9% (inactive). The inhibition is 1.95% (inactive) in experiment [5] and -7% (inactive) in experiment [6].
Turning to `O=C1c2ccccc2C(=O)N1CCN1CCCCC1`, the viability is 98% (inactive) in experiment [1]; 129% (inactive) in experiment [2]; 103% (inactive) in experiment [3]; 99.4% in experiment [4] (setting [7]); 103% in experiment [4] (setting [8]). Moreover, the differential viability (reversal) in experiment [4] (H69AR cells + 2 uM doxorubicin) is 4.01% (inactive). Besides, the inhibition in experiment [5] is 3.38% (inactive); in experiment [6], -1.64% (inactive).
As to `O=C(NCN1CCCCC1)c1cccnc1`, the viability is 134% (inactive) in experiment [1]; 102% (inactive) in experiment [2]; 106% (inactive) in experiment [3]; 107% in experiment [4] (setting [7]); 106% in experiment [4] (setting [8]). Moreover, the differential viability (reversal) in experiment [4] (H69AR cells + 2 uM doxorubicin) is -0.935% (inactive). In addition, the inhibition in experiment [5] was -3.9% (inactive); in experiment [6] it was 6.07% (inactive).
Consider `Cc1nc(-c2ccccc2)sc1C(N)=O`, for which the viability in experiment [1] is 107% (inactive); in experiment [2] it was 96.4% (inactive); in experiment [3] it was 94.4% (inactive); in experiment [4] (setting [7]), 106%; in experiment [4] (setting [8]), 94.4%. The differential viability (reversal) in experiment [4] (H69AR cells + 2 uM doxorubicin) was -12.1% (inactive). Also, the inhibition in experiment [5] is -3.29% (inactive); in experiment [6] it was 12.6% (inactive).
Consider `CCCS(=O)(=O)N1CCCC(C(=O)NC(C)c2ccc3c(c2)OCCO3)C1` (centres undefined), for which the viability in experiment [1] was 79% (inactive); in experiment [2], 71.3% (inactive); in experiment [3], 93.9% (inactive); in experiment [4] (setting [7]), 87.8%; in experiment [4] (setting [8]), 93.9%. Further, in experiment [4] (H69AR cells + 2 uM doxorubicin), the differential viability (reversal) was 6.12% (inactive). For the same molecule, the inhibition was -2.34% (inactive) in experiment [5] and 0.49% (inactive) in experiment [6].
Consider `CCOCC(O)CS(=O)Cc1ccccc1` (centres undefined), for which the viability in experiment [1] was 111% (inactive); in experiment [2] it was 113% (inactive); in experiment [3], 98.5% (inactive); in experiment [4] (setting [7]), 76.4%; in experiment [4] (setting [8]), 98.5%. The differential viability (reversal) in experiment [4] (H69AR cells + 2 uM doxorubicin) was 22.1% (inactive). In addition, the inhibition is -6.67% (inactive) in experiment [5] and -4.55% (inactive) in experiment [6].
As for `COCCNC(=O)c1snc2ccc(Cl)cc12`, the viability in experiment [1] is 89% (inactive); in experiment [2] it was 83.4% (inactive); in experiment [3], 102% (inactive); in experiment [4] (setting [7]) it was 91.5%; in experiment [4] (setting [8]), 102%. Further, in experiment [4] (H69AR cells + 2 uM doxorubicin), the differential viability (reversal) is 10.2% (inactive). Besides, the inhibition in experiment [5] is 4.42% (inactive); in experiment [6], 4.43% (inactive).
As for `CCOC(=O)N1CCC(N(C(=O)Nc2cccc(OC)c2)C(C)CC)CC1` (centres undefined), the viability was 129% (inactive) in experiment [1]; 120% (inactive) in experiment [2]; 96.9% (inactive) in experiment [3]; 95.5% in experiment [4] (setting [7]); 96.9% in experiment [4] (setting [8]). Further, the differential viability (reversal) in experiment [4] (H69AR cells + 2 uM doxorubicin) was 1.43% (inactive). Besides, the values for the inhibition in experiment [5] and in experiment [6] were -2.21% (inactive) and 3.11% (inactive), respectively.
As to `CC(C)NC(=O)c1ccccc1NC(=O)CCS(=O)(=O)Cc1ccccc1`, the viability in experiment [1] was 116% (inactive); in experiment [2] it was 107% (inactive); in experiment [3] it was 87.7% (inactive); in experiment [4] (setting [7]), 89.1%; in experiment [4] (setting [8]) it was 87.7%. Also, the differential viability (reversal) in experiment [4] (H69AR cells + 2 uM doxorubicin) was -1.34% (inactive). The inhibition is -1.64% (inactive) in experiment [5] and 9.82% (inactive) in experiment [6].
Consider `CCCOc1cccc(NC(=O)c2c(-c3ccccc3)noc2C)c1`, for which the viability in experiment [1] is 94% (inactive); in experiment [2] it was 89.7% (inactive); in experiment [3], 86.7% (inactive); in experiment [4] (setting [7]), 102%; in experiment [4] (setting [8]) it was 86.7%. For the same molecule, in experiment [4] (H69AR cells + 2 uM doxorubicin), the differential viability (reversal) was -15.2% (inactive). Further, the inhibition was 0.78% (inactive) in experiment [5] and -1.97% (inactive) in experiment [6].
Take `OC[C@H]1O[C@@H](n2cnc3c(NC4CCCC4)ncnc32)[C@H](O)[C@@H]1O`: the viability was 113% (inactive) in experiment [1]; 57.6% (inactive) in experiment [2]; 74.9% (inactive) in experiment [3]; 93% in experiment [4] (setting [7]); 74.9% in experiment [4] (setting [8]). Moreover, the differential viability (reversal) in experiment [4] (H69AR cells + 2 uM doxorubicin) was -18.2% (inactive). The inhibition in experiment [5] was 0.52% (inactive); in experiment [6] it was -5% (inactive).
For `Cc1ccc(F)cc1NC(=O)C1CCCN(c2ncccn2)C1` (centres undefined), the viability is 100% (inactive) in experiment [1]; 104% (inactive) in experiment [2]; 88.7% (inactive) in experiment [3]; 90.6% in experiment [4] (setting [7]); 88.7% in experiment [4] (setting [8]). Besides, the differential viability (reversal) in experiment [4] (H69AR cells + 2 uM doxorubicin) is -1.88% (inactive). In addition, the inhibition in experiment [5] is -6.8% (inactive); in experiment [6], -2.91% (inactive).
For the molecule `O=C(NC(=O)c1ccc(Cl)cc1)Nc1cc(N2CCCCC2)ncn1`, the viability in experiment [1] is 85% (inactive); in experiment [2] it was 93.9% (inactive); in experiment [3], 91.1% (inactive); in experiment [4] (setting [7]) it was 93%; in experiment [4] (setting [8]), 91.1%. Further, the differential viability (reversal) in experiment [4] (H69AR cells + 2 uM doxorubicin) was -1.91% (inactive). The inhibition in experiment [5] was -7.4% (inactive); in experiment [6], 3.87% (inactive).
Turning to `CCOc1ccc(-c2c(C#N)c(N)nc3c2c(=O)n(C)c(=O)n3C)cc1OC`, the viability in experiment [1] is 114% (inactive); in experiment [2], 86% (inactive); in experiment [3], 94.7% (inactive); in experiment [4] (setting [7]), 92.1%; in experiment [4] (setting [8]), 94.7%. Moreover, in experiment [4] (H69AR cells + 2 uM doxorubicin), the differential viability (reversal) is 2.56% (inactive). Besides, the inhibition in experiment [5] was -6.44% (inactive); in experiment [6], 6.77% (inactive).
Take `CCC(CC)n1[nH]c(=O)c2c(C)cc(C)nc21`: the viability is 81% (inactive) in experiment [1]; 103% (inactive) in experiment [2]; 105% (inactive) in experiment [3]; 90.5% in experiment [4] (setting [7]); 105% in experiment [4] (setting [8]). For the same molecule, the differential viability (reversal) in experiment [4] (H69AR cells + 2 uM doxorubicin) was 14.5% (inactive). In addition, the inhibition in experiment [5] is -5.14% (inactive); in experiment [6], -6% (inactive).
As to `CN(C)c1nc(OCCOC(=O)Nc2ccc(Cl)cc2Cl)nc(N(C)C)n1`, the viability is 70% (inactive) in experiment [1]; 103% (inactive) in experiment [2]; 96.3% (inactive) in experiment [3]; 79.9% in experiment [4] (setting [7]); 96.3% in experiment [4] (setting [8]). Moreover, in experiment [4] (H69AR cells + 2 uM doxorubicin), the differential viability (reversal) was 16.4% (inactive). Besides, the inhibition in experiment [5] is -5.21% (inactive); in experiment [6], 2.91% (inactive).
With `CC1CN(C(=O)CSc2nnc(-c3ccc(Cl)cc3)n2C)CC(C)O1` (centres undefined), the viability in experiment [1] is 78% (inactive); in experiment [2], 110% (inactive); in experiment [3] it was 99.5% (inactive); in experiment [4] (setting [7]) it was 94.2%; in experiment [4] (setting [8]), 99.5%. In addition, in experiment [4] (H69AR cells + 2 uM doxorubicin), the differential viability (reversal) was 5.23% (inactive). Also, the inhibition in experiment [5] was -6.08% (inactive); in experiment [6], 2.91% (inactive).
Consider `CC1=Nn2c(nnc2-c2ccc(F)cc2)SC1`, for which the viability in experiment [1] is 85% (inactive); in experiment [2], 97% (inactive); in experiment [3] it was 97.2% (inactive); in experiment [4] (setting [7]) it was 96.6%; in experiment [4] (setting [8]), 97.2%. In experiment [4] (H69AR cells + 2 uM doxorubicin), the differential viability (reversal) is 0.585% (inactive). The inhibition in experiment [5] is -5.14% (inactive); in experiment [6], -2.55% (inactive).
